# RGS4 act = potentiators or activators of RGS4; AID 463111; B-score at 10 µM; 310,000 compounds, 0.92% hits; HEK293 M3R/inducible RGS4, carbachol calcium flux Fluo4; hits give low values;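 active = B-score of the integrated calcium signal more than 4 SD below the library mean, with starting fluorescence not abnormally high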;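 note: negative B-score means reduced calcium response which marks RGS4 activation or potentiation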
#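 Reagent: ECmax carbachol challenge; Test system: M3R-expressing HEK293 line, RGS4 induced by doxycycline; Schedule: overnight RGS4 induction, 30 min dye load 37 °C, 20 min compound RT; Detection: calcium dye Fluo4 fluorescence; Read-out: Agonist-evoked peak-minus-minimum fluorescence over baseline, integrated ratio, B score.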
# MrgX1 allo act = allosterically activates human MrgX1 receptor signaling | B-score at 10 µM | 310,000 compounds, 0.63% hits | MrgX1-HEK293, Fluo-4 calcium flux, FDSS; hits give high values | Q96LB2;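 active = plate-corrected calcium response at least 3 library SD above typical, normal starting fluorescence, not activating the receptor alone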;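 note: compound read alongside a low EC10 to EC30 dose of BAM8-22 agonist; peak minus trough fluorescence over baseline measured at the second addition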
# Target sequence (Q96LB2 whole entry, looked up): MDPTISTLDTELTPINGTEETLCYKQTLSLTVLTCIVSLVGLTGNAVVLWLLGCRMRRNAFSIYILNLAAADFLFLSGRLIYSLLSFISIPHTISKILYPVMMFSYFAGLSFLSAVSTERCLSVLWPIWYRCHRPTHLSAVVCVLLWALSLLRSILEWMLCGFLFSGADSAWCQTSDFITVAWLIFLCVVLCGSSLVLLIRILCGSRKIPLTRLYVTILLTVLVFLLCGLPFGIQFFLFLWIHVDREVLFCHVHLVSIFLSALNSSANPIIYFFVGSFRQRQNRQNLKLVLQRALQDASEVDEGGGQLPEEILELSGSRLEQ
# MrgX1 antagonist = blocks BAM8-22 activation of human MrgX1 receptor | B-score at 10 µM | Q96LB2 | 310,000 compounds, 1.3% hits | MRGX1-HEK293 calcium flux, Fluo-4, BAM8-22 antagonism; hits give low values;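 active = calcium-response B-score plate-corrected more than 3 library SD below zero, starting fluorescence within 5 deviations, no agonist response on first addition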;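 note: peak minus trough fluorescence over baseline after final BAM8-22 challenge near maximal dose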
# RGS4 inh = inhibitors of human RGS4; 310,000 compounds, 0.45% hits; HEK293 M3R/RGS4 inducible, Fluo-4 calcium flux; hits give high values; triggered by carbachol at its EC20; P49798; AID 463165; B-score at 10 µM;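 active = B-score, a plate-corrected calcium signal, over three deviations above library mean, with baseline fluorescence within five deviations of library mean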;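 note: RGS4 expression induced by doxycycline in cells with stable M3 receptor; B-score is computed from the integrated fluorescence ratio over baseline after carbachol; higher B-score means a larger calcium signal and so more RGS4 inhibition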
# Target sequence (P49798 whole entry, looked up): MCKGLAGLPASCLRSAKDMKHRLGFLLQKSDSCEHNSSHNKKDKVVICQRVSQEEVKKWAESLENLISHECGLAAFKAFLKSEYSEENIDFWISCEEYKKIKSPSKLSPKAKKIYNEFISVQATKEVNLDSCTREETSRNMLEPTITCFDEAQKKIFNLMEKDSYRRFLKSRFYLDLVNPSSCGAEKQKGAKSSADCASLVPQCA
# MrgX1 agonist = activates human MrgX1 receptor signaling; MrgX1-HEK293 cells, Fluo-4 calcium fluorescence, agonist mode; hits give high values; B-score at 10 µM; 310,000 compounds, 0.44% hits; AID 588627;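 active = calcium response B-score plate-corrected fluorescence ratio at least 3 library SD, with starting fluorescence B-score inside 5 SD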
#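 Material: MrgX1-expressing HEK293 cells; input: 15,000 cells per well; doses: test compound given as first of three sequential additions; schedule: overnight plating before 1 h dye loading; technique: Fluo-4 NW calcium-flux fluorescence, kinetic read; evaluation: baseline-normalised fluorescence change ratio, B-scored; control set: plate-wise positive and negative controls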
# The depositor's hits bear a star; i = inactive; x = no result given; ! = a repeat was not active. Sampled rows, rich in hits. Any-hit rate of the full collection: about 3.5%.
SMILES,RGS4 act,MrgX1 allo act,MrgX1 antagonist,RGS4 inh,MrgX1 agonist
O=C(NNC(=S)NC(=O)c1ccccc1[N+](=O)[O-])c1ccccc1,i,i,i,i,i
C/C(=N\N=C(N)N)c1ccc(Cl)cc1Cl,i,i,i,i,i
O=C(NCc1cccnc1)c1cccc(S(=O)(=O)NCc2ccccc2)c1,i,i,i,i,i
Cn1c(/C(C#N)=C(\O)c2cccc(F)c2)nc2ccccc21,i,i,-5.38*,i,i
CCOc1ccc(C(=O)NCC(=O)NCC(c2ccc(OC)cc2)N2CCOCC2)cc1OCC (configuration not stated),i,i,i,i,i
CC(C)(C)NCC(O)COc1cccc2c1CCC(=O)N2 (configuration not stated),x,i,i,x,i
CCCC[C@H](CN[C@@H](CNC)[C@H](C)CC)NCCC12CCC(CC1)C2,i,i,i,i,i
CCCN(CCC)CCCNC(=S)Nc1ccc2nc(N3CCN(C)CC3)cc(C)c2c1,i,i,i,i,29*
CC(C)CC(=O)Nc1nnc(S(=O)(=O)N(C)Cc2ccco2)s1,i,i,i,i,i
Cc1ccsc1/C=c1\sc2ncnn2c1=O,i,6.58*,i,i,i
NS(=O)(=O)c1ccc(N/N=C/c2ccccc2Br)cc1,i,6.84*,i,i,i
COc1cccc(CN2CCCC(C(=O)c3ccc4c(c3)OCO4)C2)c1O (configuration not stated),i,i,i,i,i
CCN(Cc1ccccc1)S(=O)(=O)c1ccc(C(=O)N(CCCN(C)C)c2nc3cc4c(cc3s2)OCO4)cc1,-7.47*,i,i,i,i
CCN1C(=O)CC2(C[N+]3(C)CCC2CC3)C1=O (configuration not stated),-7.16*,i,i,i,i
NS(=O)(=O)c1ccc(CNC(=O)/C=C/c2cccc(Cl)c2)cc1,i,i,i,i,i
Cc1nc2scc(C)n2c(=O)c1S(=O)(=O)Nc1ccc(N2CCN(S(C)(=O)=O)CC2)cc1,i,i,i,i,i
COc1ccc(N2CCN(C(c3cccs3)C(C)NC(=O)C(=O)N3CCCC3)CC2)cc1 (configuration not stated),i,i,i,i,i
Cc1ccc2[nH]cc(CCNC(=O)c3cccs3)c2c1,i,i,i,i,i
COC(=O)c1[nH]c2cc(C)ccc2c1NC(=O)CN1CCCc2ccccc21,-7.31*,i,i,i,i
COc1ccc([C@@H]2CC=C(C(=O)O)CN2S(=O)(=O)c2ccc(Cl)cc2)cc1,x,7.96*,i,x,i
Cc1cc(C(=O)N2CCN(c3ncccn3)CC2)nn1C,i,i,i,i,i
Cc1ccc(-n2c(O)c(/C=N/n3cnnc3)c3ccccc3c2=O)cc1,i,9.35*!,i,i,i
COc1cc([C@@H]2CC=C(C(=O)O)[C@H](c3ccc(Cl)cc3)N2S(=O)(=O)c2ccc(C)cc2)cc(OC)c1OC,x,i,i,x,i
CCN(CC#CCC(O)(c1ccccc1)C1CCCC1)C(C)C (configuration not stated),-7.41*,i,i,i,i
COC1=C(Nc2ccc(OC)cc2)C(=O)c2ccccc2C1=O,i,7.79*,i,i,i
SMILES,RGS4 act,MrgX1 allo act,MrgX1 antagonist,RGS4 inh,MrgX1 agonist
Cc1ccc2nc(SCC(=O)O)nc(C)c2c1,i,i,i,i,i
CS(=O)(=O)N1CCN(C(=O)C2c3ccccc3Oc3ccccc32)CC1,-7.48*,i,i,i,i
COc1ccc(/C=N/NC(=O)C(=O)N2CCN(c3ccccc3OC)CC2)cc1,i,i,-4.78*,i,i
Cc1ccc(OCC(=O)NNC(=S)NC(=O)c2cccs2)c(C)c1,-8.96*,i,i,i,34.7*
O=C(CC(Sc1ccc(Br)cc1)C(=O)O)c1ccc(F)cc1 (configuration not stated),i,i,i,6.28*,i
CCCCC(CC)C(=O)Nc1ncc([N+](=O)[O-])s1 (configuration not stated),i,7.41*,i,i,i
COCC(C)NC(=O)c1ccc(CN2CCc3ccccc3C2)cc1 (configuration not stated),i,i,i,i,i
CC(C)Cc1nnc(NC(=O)CCC(=O)N2CCCCC2)s1,i,i,i,i,i
CCOC(=O)C1CCN(C(=O)C2(NC(=O)Nc3ccccc3C)CCCCC2)CC1,i,i,i,i,i
CCc1ccc2oc(=O)cc(CN3CCC(C)CC3)c2c1,i,i,i,i,29.3*
COc1ccc(-c2cc(C(F)(F)F)c3c(n2)sc2c(O)cc(=O)[nH]c23)c(OC)c1,i,i,i,i,39.1*
Cc1cc(C)c2nc(N3C(=O)C(O)=C(C(=O)c4ccco4)C3c3ccco3)sc2c1 (configuration not stated),-7.94*,i,i,i,i
COc1ccc(/C=C/C(=O)Oc2cccc(/C=N/NC(=O)Cc3ccc(Br)cc3)c2)cc1,i,i,i,i,i

# High-throughput results: PubChem BioAssay, Johns Hopkins Ion Channel Center
